Measles CPE = protection of cells from measles virus | Measles virus-infected cells, CPE protection, absorbance | protection (pct of control), % at 4 µM | hit rate 1.5% among 140,000 | AID 841; in the data active = protection mostly above about 24%, no sharp cut-off; inactive = mostly below about 26%
IL1B NFkB inh = blocks IL-1B driven NFkB nuclear translocation in HUVEC cells | HUVEC IL-1B NFkB p65 nuclear translocation imaging | inhibition, % at 2 µM | hit rate 0.43% among 94,000 | AID 796;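 active = inhibition above about 30% together with a positive call from visual inspection of the well image, limit read from the data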;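 also: nuclear over cytoplasmic p65 intensity ratio measured by imaging; 0% = IL-1B stimulated DMSO wells and 100% = unstimulated DMSO wells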
Rev-RRE block = disrupts HIV-1 Rev binding to RRE RNA | Rev peptide-RRE RNA binding, FRET | inhibition, % at 8 µM | hit rate 0.79% among 97,000 | AID 704;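 active = inhibition above the screen-wide mean plus 3 SD, cut at about 35% in these data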;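 also: 0% = median DMSO wells and 100% = median Neomycin B control wells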
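Assay system: Rev peptide and RRE RNA, both fluorescently labelled; times: 5 min preincubation and 15 min binding, 25 °C; detection: FRET, ex 480 nm, em 540 and 671 nm; read-out basis: % inhibition from 671/540 nm acceptor-to-donor ratio, scaled between controls; benchmarks: DMSO low control, neomycin B high control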
HUVEC tox IL1B = HUVEC cytotoxicity counter-screen, IL-1B stimulated; HUVEC cell count loss, Hoechst imaging; cell count reduction, % at 2 µM; hit rate 0.41% among 94,000; AID 845;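 active = cell count reduction more than 3 SD above the screen-wide mean, cut at about 70% in these data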;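 also: normalized per plate to untreated control cells as the no-loss baseline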
FAK inh = blocks human focal adhesion kinase activity | Q05397 | biochemical FAK kinase activity assay | inhibition, %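 (tested at 7 µM)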 | hit rate 0.84% among 97,000 | AID 727; in the data active = inhibition above about 19%;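 also: 0% = DMSO and 100% = reference compound high control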
Target sequence (Q05397 whole entry, looked up): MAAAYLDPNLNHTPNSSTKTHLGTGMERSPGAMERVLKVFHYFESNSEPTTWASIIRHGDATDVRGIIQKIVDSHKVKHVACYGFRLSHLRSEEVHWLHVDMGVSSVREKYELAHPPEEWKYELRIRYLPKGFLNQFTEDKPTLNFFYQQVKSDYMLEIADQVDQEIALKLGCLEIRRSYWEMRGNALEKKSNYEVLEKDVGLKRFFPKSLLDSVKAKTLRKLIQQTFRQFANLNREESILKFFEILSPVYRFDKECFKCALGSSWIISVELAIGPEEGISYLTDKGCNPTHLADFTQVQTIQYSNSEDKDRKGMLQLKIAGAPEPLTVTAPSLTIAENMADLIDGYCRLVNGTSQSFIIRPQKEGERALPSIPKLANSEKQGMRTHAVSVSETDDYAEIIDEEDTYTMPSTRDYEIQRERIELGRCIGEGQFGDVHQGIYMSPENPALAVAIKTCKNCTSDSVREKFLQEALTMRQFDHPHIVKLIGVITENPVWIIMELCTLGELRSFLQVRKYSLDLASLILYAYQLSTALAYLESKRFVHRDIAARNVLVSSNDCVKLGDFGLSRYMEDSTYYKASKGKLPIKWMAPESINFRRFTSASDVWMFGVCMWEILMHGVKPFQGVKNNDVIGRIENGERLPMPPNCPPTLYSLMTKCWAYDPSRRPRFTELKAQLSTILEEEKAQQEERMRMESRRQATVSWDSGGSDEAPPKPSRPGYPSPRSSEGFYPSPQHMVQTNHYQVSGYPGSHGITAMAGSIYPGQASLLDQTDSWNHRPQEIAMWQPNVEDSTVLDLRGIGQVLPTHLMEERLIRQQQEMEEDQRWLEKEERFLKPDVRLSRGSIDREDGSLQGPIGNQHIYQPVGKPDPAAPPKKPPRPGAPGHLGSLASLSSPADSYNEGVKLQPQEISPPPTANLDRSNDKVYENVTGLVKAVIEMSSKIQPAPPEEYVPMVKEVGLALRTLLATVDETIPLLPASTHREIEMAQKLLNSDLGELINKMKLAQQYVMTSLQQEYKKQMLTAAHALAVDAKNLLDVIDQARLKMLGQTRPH
NFkB transloc pot = enhances IL-1B driven NFkB nuclear translocation; HUVEC IL-1B NFkB p65 nuclear translocation imaging; activation, % at 2 µM; hit rate 0.3% among 94,000; AID 819;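 active = activation above 40%, about the mean plus 3 SD, also judged a hit on visual image review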;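 also: percent activation is computed from the nuclear over cytoplasmic p65 intensity ratio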
* = called active by the depositor; nt = not tested or not shown; [ ] = remark or other dose. Shown are actives, neighbours in structure and some others; about 3.3% of the full set was active somewhere.

SMILES	Measles CPE	IL1B NFkB inh	Rev-RRE block	HUVEC tox IL1B	FAK inh	NFkB transloc pot
Cc1ccc(C(=O)N2CCN(c3ccc(Cl)cc3)CC2)cc1	3.2	15.8	7.5	88.1*	0.0	-15.8
O=C(Nc1cccn(Cc2c(Cl)cccc2Cl)c1=O)c1ccc(Cl)cc1Cl	3.7	3.2	7.5	-16.7	4.1	-3.2
O=c1nc(/C=C/c2cc([N+](=O)[O-])ccc2Cl)cc(C(F)(F)F)[nH]1	55.5*	-15.8	7.0	-5.6	0.4	15.8
CN(C)c1ccc(N=Cc2nc(-c3ccccc3)oc2O)cc1	0.8	0.1	68.8*[fluorescence artefact?]	-45.8	-3.9	-0.1
Nc1nc(Nc2ccc(Cl)cc2)n[nH]1	38.5*	4.6	0.3	-10.1	1.6	-4.6
CCc1cccc(NC(=O)Cn2c(=O)oc3cc(S(=O)(=O)N4CCOCC4)ccc32)c1	10.3	4.9	1.8	-13.8	-6.3	-4.9
Cc1cc(C)n(-c2ccc(C(=O)OCC(=O)NC(c3ccccc3)c3ccccc3)cc2)n1	50.8*	nt	nt	nt	nt	nt
CC(NC(=O)c1cccs1)c1n[nH]c(=S)n1C (stereo not given)	6.3	nt	nt	nt	nt	nt
Cc1ccc(OCC(=O)Nc2cccc(S(=O)(=O)N3CCCCC3)c2)c([N+](=O)[O-])n1	28.9*	nt	nt	nt	nt	nt
Nc1ccc(C(=O)OCC(=O)N2c3ccccc3Sc3ccccc32)cc1[N+](=O)[O-]	33.2*	nt	nt	nt	nt	nt
CCCOc1ccc(N2C(=O)C3ON(c4ccccc4)C(CCC)C3C2=O)cc1 (stereo not given)	25.5*	2.0	12.8	-6.6	0.8	-1.9
CCCc1nnc(NC(=O)CCC(=O)N2CCN(CCn3c(C)ccc3C)CC2)s1	30.7*	-22.3	-1.9	6.3	-4.1	22.3
CCOc1ccc(NC(=S)Nc2ccc(OCc3ccccc3)cc2)cc1	43.6*	nt	nt	nt	nt	nt
COCCNCC(=O)Nc1ccccc1Sc1ccccc1	11.9	nt	nt	nt	nt	nt
CCc1nnc(NC(=O)CN2C(=O)c3ccccc3S2(=O)=O)s1	39.5*	8.2	8.2	28.9	-2.0	-8.2
CC(c1ccccc1)n1cc(C(=O)NCCN2CCOCC2)nn1 (stereo not given)	10.4	-52.7	5.0	12.5	-4.5	52.7*
CCCCCCC(=O)NC(Nc1ccc(S(N)(=O)=O)cc1)C(Cl)(Cl)Cl (stereo not given)	32.4*	-10.5	5.9	-1.0	0.5	10.5
O=C(NCc1ccc(F)cc1)C1CCCN1C(=O)NCc1ccccc1 (stereo not given)	16.9	1.3	0.9	-17.2	4.1	-1.3
Clc1ccc(-c2noc(CCCOc3ccccc3)n2)cc1	7.5	84.4*	11.7	-10.5	-2.9	-84.4
N#Cc1c(-c2ccco2)cc(-c2ccccn2)nc1N	8.9	-35.4	4.9	-17.1	11.3	35.4
COc1ccc([N+](=O)[O-])cc1NC(=O)CSCc1ccccc1	15.0	nt	nt	nt	nt	nt
O=C1NC(c2ccco2)Nc2sc3c(c21)CCN(Cc1ccccc1)C3 (stereo not given)	10.2	11.3	70.3*	24.4	0.9	-11.3
Cc1cccc(NC(=O)CSc2nc3ccccc3c3nc(CCc4c(C)n[nH]c4C)nn23)c1	3.3	-10.0	-0.7	-21.6	4.0	10.0
CCCN1C(=O)/C(=C/C=C2\N(CC)c3ccccc3C2(C)C)SC1=S	nt	-5.0	136.2*[fluorescence artefact?]	-16.5	-5.5	5.0
O=C(NCc1ccccc1)c1cccc(COc2ccccc2Cl)c1	16.7	7.8	10.6	-59.4	-6.2	-7.8
SMILES	Measles CPE	IL1B NFkB inh	Rev-RRE block	HUVEC tox IL1B	FAK inh	NFkB transloc pot
COc1ccccc1NC(=O)Nc1nnc(C(C)C)s1	55.1*	nt	nt	nt	nt	nt
Cc1ccc(NC(NC(=O)Cc2ccccc2)C(Cl)(Cl)Cl)cc1 (stereo not given)	2.5	nt	nt	nt	nt	nt
Cc1nnc(SCc2ccccc2C#N)n1-c1ccccc1	12.5	-24.1	2.6	81.7*	-0.9	24.1
CCCCN1C(=O)C2(NNc3ccccc3O2)c2ccccc21 (stereo not given)	16.0	22.2	72.6*	-18.0	1.2	-22.2
CCN1C(=O)C(CC(=O)NC2CCCCC2)N(CC)C1=O (stereo not given)	50.4*	-9.7	4.3	-15.6	0.6	9.7
O=C(NC(=S)Nc1ccc(S(=O)(=O)Nc2nccs2)cc1)c1ccccc1	8.6	nt	nt	nt	nt	nt
CC(=O)OC1c2ccccc2C(=O)N1c1ccccc1C (stereo not given)	5.7	-17.8	3.9	-25.5	0.5	17.8
Cc1c(S(=O)(=O)N2CCN(c3cccc(C(F)(F)F)c3)CC2)c(=O)n(C)c(=O)n1C	7.9	-4.2	7.8	-16.7	2.9	4.2
COc1cccc(N(CC(=O)Nc2cccc(C(C)=O)c2)S(C)(=O)=O)c1	4.2	1.3	3.2	-13.1	-0.5	-1.3
CCN(c1ccccc1)c1ncnc2c1cnn2-c1ccccc1	48.8*	9.4	13.2	17.7	5.8	-9.4
O=C(Oc1ccc2ccccc2c1Cl)N1CCCCCC1	30.2*	nt	nt	nt	nt	nt
O=C(OCn1ncc(Cl)c(Cl)c1=O)c1ccc(C(F)(F)F)cc1	5.3	41.0*	12.1	2.2	5.1	-41.0
COc1ccc(N2CC(C(=O)Nc3ccccc3C(=O)NCc3ccco3)CC2=O)cc1 (stereo not given)	35.3*	12.2	9.3	17.7	1.7	-12.2
O=C(Oc1ccc2ccccc2c1Cl)N1CCCC1	10.7	-22.0	6.1	0.8	-0.6	22.0
Cc1nn(Cc2cccc(F)c2)c(C)c1NC(=O)c1c(Cl)cnn1C	12.2	nt	nt	nt	nt	nt
CC(=O)Nc1ccc2nc(-c3cccnc3)[nH]c2c1	25.6	nt	nt	nt	nt	nt
c1ccc(CCn2c3ccccc3c3nnc(SCc4ccc5nonc5c4)nc32)cc1	24.2*	-1.0	8.2	2.3	0.2	1.0
Cc1occc1C(=O)NC1CCCc2ccccc21 (stereo not given)	12.9	6.6	-0.6	79.5*	0.4	-6.6
C=CCNC(=S)NNC(=O)COc1cccc(Cl)c1	3.2	-2.8	4.3	-12.9	-5.2	2.1
Cc1cc(=O)oc(C)c1C(=O)NCCCN1CCN(c2ccc(F)cc2)CC1	42.6*	-4.9	-1.4	-16.2	-2.5	4.9
C=CCOc1ccc(/C=N/NC(=O)C(C)Sc2ccccn2)cc1OC (stereo not given)	7.2	nt	nt	nt	nt	nt
CCN(CC)CCNc1nc(-c2ccco2)c2c(c1C#N)CC(C)(C)OC2	15.1	6.3	1.8	-30.7	-2.9	-6.3
NC(N)=NC(N)=Nc1ccc(SC(F)(F)F)cc1	23.8*	nt	nt	nt	nt	nt
CCNC(=S)NNC(=O)CCn1cc(C)cn1	5.1	nt	nt	nt	nt	nt
O=C(Oc1cccc(N2C(=O)CCC2=O)c1)c1ccccc1	6.9	-5.9	3.5	88.6*	-2.7	5.9
O=C(Nc1ccccc1)ON=C1CCCC1	22.1	nt	nt	nt	nt	nt

Screening data deposited in PubChem BioAssay by several laboratories.
